An excerpt weighted towards active compounds, which were near 2.6% of everything screened.
SENP8 block-1: human SENP8 protease inhibitors, primary screen, biochemical, fluorescence, Nedd8 protein substrate, uHTS; inhibition, % at 20 µM; AID 602440, 2012; Sentrin-specific protease 8 (Homo sapiens), Q96LD8; recombinant SENP8; 360,000 compounds, 0.64% hits; in the data active means inhibition mostly above about 40%, no sharp cut-off; inactive means mostly below about 27%
Target sequence (Q96LD8 whole entry, looked up): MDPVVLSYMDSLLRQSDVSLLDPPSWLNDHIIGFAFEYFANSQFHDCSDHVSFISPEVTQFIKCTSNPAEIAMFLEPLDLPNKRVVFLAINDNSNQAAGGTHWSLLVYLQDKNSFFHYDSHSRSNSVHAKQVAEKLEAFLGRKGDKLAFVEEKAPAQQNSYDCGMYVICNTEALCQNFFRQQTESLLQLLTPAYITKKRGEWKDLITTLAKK
SENP1 inh: human SENP1 catalytic domain inhibitors, primary screen, biochemical, FRET, uHTS; Sentrin-specific protease 1 (Homo sapiens), Q9P0U3; recombinant SENP1 catalytic domain, CyPet-SUMO1-YPet FRET cleavage; inhibition, % at 10 µM; 360,000 compounds, 0.21% hits;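 active means inhibition at least 30% at 10 µM, raw YFP signal under a set limit, fluorescence ratio 0.5 to 1.5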;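 further: 0% = enzyme with DMSO and 100% = no enzyme wells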
Target sequence (Q9P0U3 419-644 limits assumed): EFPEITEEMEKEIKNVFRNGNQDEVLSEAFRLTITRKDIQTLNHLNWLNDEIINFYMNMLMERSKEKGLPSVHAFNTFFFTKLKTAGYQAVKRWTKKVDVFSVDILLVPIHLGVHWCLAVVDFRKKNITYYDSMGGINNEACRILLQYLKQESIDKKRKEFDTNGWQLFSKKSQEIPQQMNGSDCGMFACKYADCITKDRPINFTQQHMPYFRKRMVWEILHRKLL
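Test system: recombinant human SENP1 catalytic domain, His6-tagged / Medium: pH 8 Tris buffer with EDTA, NaCl, BME, BSA, NP40, catalase / Also added: SUMO1 FRET substrate flanked by Cypet and Ypet, 25 nM / Times: 50 min reaction at room temperature / Signal: FRET, CFP and YFP emission / Control set: no-enzyme low control and enzyme-plus-DMSO high control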
SENP6 block: SENP6 protease inhibitors, primary screen, biochemical, luminescence, uHTS; Recombinant SENP6 catalytic domain, aminoluciferin luminescence; AID 2599, 2010; Sentrin-specific protease 6 (Homo sapiens), Q9GZR1; 330,000 compounds, 1.8% hits; inhibition, % at 10 µM;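 active means inhibition above about 50% at the single tested dose, limit read from the data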;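 further: plate controls were DMSO wells with enzyme for no effect and DMSO wells lacking enzyme for full effect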
Platelet DG rel: inhibitors of platelet dense granule secretion, primary screen, cell-based, MLPCN, human platelets. human platelet-rich plasma, SFLLRN dense granule ATP release, luminescence. AID 1663, 2009. 300,000 compounds, 0.22% hits. inhibition, %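 (compounds screened at 7.5 µM in platelet-rich plasma)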;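 active means mean replicate score, as percent of positive control, at or above 50; inconclusive means mean below 50 but at least one replicate at or above 50; inactive means mean and every replicate below 50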
SENP7 inh: SENP7 protease inhibitors, primary screen, biochemical, luminescence, uHTS; recombinant SENP7, Z-RLRGG-aminoluciferin luminescence, 40 min; Sentrin-specific protease 7 (Homo sapiens), Q9BQF6; inhibition, % at 5 µM; 330,000 compounds, 1.5% hits;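 active means inhibition above about 50% at the single test dose, limit read from the data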;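 further: plate controls were DMSO with enzyme for no effect and no enzyme buffer wells for full effect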
SENP8 block-2: SENP8 protease inhibitors, primary screen, biochemical, luminescence; Sentrin-specific protease 8 (Homo sapiens), Q96LD8; purified SENP8, Z-RLRGG-aminoluciferin cleavage; inhibition, % at 10 µM; 330,000 compounds, 1.2% hits; AID 2540, 2010; in the data active means inhibition above about 50%
SENP8 confirm: SENP8 protease inhibitors, retest, confirmation, biochemical, luminescence, single concentration; Recombinant SENP8, Z-RLRGG-aminoluciferin luminescence, 60 min; AID 488912, 2010; shares compounds with SENP7 inh; inhibition, % at 12.5 µM; 6,200 compounds, 40% hits;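 active means mean inhibition across replicates above about 50%, limit read from the data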
SENP6 conf: SENP6 protease inhibitors, confirmation, biochemical, luminescence, single concentration; shares compounds with SENP7 inh; recombinant SENP6, Z-RLRGG-aminoluciferin luminescence; AID 488915, 2010; inhibition, % at 12.5 µM; 6,200 compounds, 58% hits
SENP7 confirm: SENP7 protease inhibitors, retest, confirmation, biochemical, luminescence, single concentration; shares compounds with SENP7 inh; 6,200 compounds, 69% hits; inhibition, % at 12.5 µM; recombinant SENP7, Z-RLRGG-aminoluciferin luminescence, 40 min
Casp3 SENP sel: caspase-3 protease inhibitors, confirmation, selectivity assay for SENP inhibitor project, biochemical, single concentration; 6,200 compounds, 60% hits; purified caspase-3, Z-DEVD-aminoluciferin luminescence, 60 min; shares compounds with SENP7 inh; inhibition, % at 12.5 µM;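 active means mean inhibition above about 50%, limit read from the data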;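 further: plate controls were enzyme with DMSO for no effect and wells without caspase-3 for full effect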
Target sequence (P42574 28-227 limits assumed): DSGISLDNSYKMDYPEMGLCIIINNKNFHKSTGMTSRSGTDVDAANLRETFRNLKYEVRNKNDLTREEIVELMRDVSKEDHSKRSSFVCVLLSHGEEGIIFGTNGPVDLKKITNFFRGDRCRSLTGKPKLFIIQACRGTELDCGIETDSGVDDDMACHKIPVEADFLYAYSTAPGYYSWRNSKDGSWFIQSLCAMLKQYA
SENP luc ctr: luminescence interference (SENP counter-screen) | shares compounds with SENP7 inh | Pre-incubated SENP8/Z-RLRGG-aminoluciferin, luciferase luminescence interference | inhibition, % at 12.5 µM | 6,200 compounds, 39% hits | AID 488919;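 active means mean inhibition above about 50% when retested at one dose, limit read from the data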;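 further: plate controls were DMSO wells with completed reaction for no effect and substrate without enzyme for full effect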
* hit, by the source's call; ? = inconclusive; . = no result shown.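 How the source made its calls, unless noted: active means mean inhibition above about 50% in the one-dose retest (limit read from the data); inactive means the rest.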

SMILES	SENP8 block-1	SENP1 inh	SENP6 block	Platelet DG rel	SENP7 inh	SENP8 block-2	SENP8 confirm	SENP6 conf	SENP7 confirm	Casp3 SENP sel	SENP luc ctr
CC(=O)Nc1nc(=O)c2ccccc2s1	16	-1	-5	11	2	-5	.	.	.	.	.
Cc1cccc(C(=O)Nc2cccc(C(=O)N/N=C/c3ccc4c(c3)OCO4)c2)c1	-148	-17	50*	1	-7	34	58*	46	46	47	26
C/C(=N/OC(=O)c1ccc(C(F)(F)F)cc1)c1oc(C)nc1C	20	3	84*	16	91*	72*	78*	79*	97*	86*	57*
COc1ccc2cc3cc(C(=O)N4CCCCC4C)oc3nc2c1 (stereo not drawn)	-410	2	64*	16	67*	52*	64*	61*	88*	75*	22
Cc1ccc(C(=O)Nc2ncc(C)s2)o1	-1	2	60*	23	67*	35	62*	58*	87*	90*	67*
CN(C)/C=C/C(=O)c1cnc(-c2ccccc2)s1	10	0	0	2	-10	-4	.	.	.	.	.
COc1ccc(CCNC(=O)C(C)n2nc(C)c3c(C)n(-c4ccc(C)cc4)nc3c2=O)c(OC)c1 (stereo not drawn)	6	1	4	-11	0	-1	.	.	.	.	.
COc1cccc(/C=N/NC(=O)c2ccoc2C)c1O	-43	-1	92*	98*	95*	87*	93*	93*	100*	97*	40
CC(C)=NOC(=O)c1ccc(-c2ccccc2)cc1	29	0	77*	16	72*	58*	75*	76*	90*	71*	67*
Nc1ccc(C(=O)N/N=C/c2cn(Cc3ccccc3F)c3ccccc23)cc1	-220	0	2	-11	-5	-8	.	.	.	.	.
COc1ccc(NC(=O)c2cc3ccccn3n2)cc1	15	0	71*	?	69*	58*	77*	75*	94*	88*	79*
CCCOc1ccc(C(=O)Nc2cccnc2)cc1	0	0	70*	3	69*	37	54*	52*	86*	83*	69*
CC1(c2ccccc2)NC(=O)N(CC(=O)Nc2nnc(C3CC3)s2)C1=O (stereo not drawn)	3	3	-4	7	8	-11	.	.	.	.	.
COc1ccc(OC)c(NC(=O)CCc2c[nH]c3ccccc23)c1	19	1	-8	4	5	4	.	.	.	.	.
NNc1nc2ccc(F)cc2s1	2	-6	21	4	8	11	.	.	.	.	.
CCn1c(C)c(C(C)=O)cc(C#N)c1=O	11	1	5	-2	79*	-5	-7	-2	-6	-3	-5
CCCN(CC(=O)Nc1ccccc1C)C(=O)c1ccc(C2SCCS2)cc1	13	3	6	-4	8	3	.	.	.	.	.
COc1ccccc1C(=O)Nc1nsc(-c2ccccc2)n1	11	2	61*	14	53*	28	54*	52*	75*	66*	59*
COc1ccc(CNC(=O)[C@@H](NC(=O)C2CCN(C(=O)[C@@H]3CCCN3C(=O)OC(C)(C)C)CC2)C(C)C)cc1	7	4	-17	2	-12	-18	.	.	.	.	.
O=C(NCc1cc(Cl)cc(Cl)c1)c1csc(COCCO)n1	16	5	.	.	.	.	.	.	.	.	.
COc1ccc(C(=O)C2CCCN(C(=O)c3ccc4nccnc4c3)C2)c(C)c1 (stereo not drawn)	-2	3	57*	-5	-7	7	-21	-17	-8	-8	-5
O=C(/C=C/Nc1ccc(F)cc1F)c1ccco1	-168	-43	87*	53*	90*	87*	91*	97*	101*	96*	85*
Cc1ccccc1-c1ccnc2[nH]n(-c3ccccc3)c(=O)c12	-8	2	6	0	-3	-8	.	.	.	.	.
COc1ccc2oc(=O)cc(C)c2c1	-372	-7	-3	38	7	3	.	.	.	.	.
COC(=O)N(C)C[C@@H]1OCc2cnnn2CCCC(=O)N([C@@H](C)CO)C[C@H]1C	8	-1	.	.	.	.	.	.	.	.	.
SMILES	SENP8 block-1	SENP1 inh	SENP6 block	Platelet DG rel	SENP7 inh	SENP8 block-2	SENP8 confirm	SENP6 conf	SENP7 confirm	Casp3 SENP sel	SENP luc ctr
COc1cc2sc3cc(NCc4ccc5c(c4)OCO5)ccc3c(=O)c2cc1OC	-494	-24	-25	.	70*	44	-24	-14	-3	7	18
CC(=O)NC(c1cccs1)c1cc(F)c2cccnc2c1O (stereo not drawn)	12	-2	2	.	6	0	.	.	.	.	.
COc1ccc(NC(=O)c2sc(NC(=O)COc3ccccc3)nc2C)cc1	11	1	68*	2	0	59*	-5	54*	96*	82*	26
O=c1[nH]c(-c2ccncc2)nc2ccccc12	0	-2	-6	-3	5	-2	.	.	.	.	.
Cc1ccc(C(=O)N2CCN(Cc3ccccc3)CC2)o1	5	0	-11	7	-6	-2	.	.	.	.	.
O=C(CN1C(=O)NC(c2ccccc2)(c2ccccc2)C1=O)NCCNCCO	17	0	5	-3	1	5	.	.	.	.	.
CCOc1ccc(/C=C(\C)C(=O)c2c(C)cc(C)[nH]c2=O)cc1	7	1	13	-1	2	16	.	.	.	.	.
Cc1ccc(SCC(=O)Nc2cc([N+](=O)[O-])ccc2O)cc1	38	1	-16	1	4	79*	-13	26	57*	39	38

From PubChem
